Source: PubChem (The Scripps Research Institute Molecular Screening Center)
CHO parental Ca – counter-screen for OX1R antagonists: effect in parental CHO cells; parental CHO-K1, ATP-induced calcium, Fluo-8 fluorescence; inhibition, % at 5.6 µM; 330,000 compounds, 0.63% hits; AID 463079;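 active = inhibition above that plate's mean sample inhibition plus 3 SD, cut at about 26% in these data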;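 note: 0% = ATP-challenged DMSO wells and 100% = DMSO wells without ATP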
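Material: Parental CHO cells | Reagent: ATP | Compound dosing: Single nominal dose of 5.6 µM per compound | Detection: Intracellular calcium via Fluo-8 no-wash fluorescent dye | Read-out: % inhibition of ATP-induced calcium mobilization | Benchmarks: Low control ATP plus DMSO, high control DMSO only | Replicates: Singlicate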
TAAR1 antagonist – antagonists of human TAAR1; 360,000 compounds, 1.5% hits; Q96RJ0; inhibition, % at 3 µM; CHO RD-HGA16 TAAR1, Fluo-8 calcium fluorescence, antagonist; AID 624466;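 active = inhibition above a per-plate cutoff, the mean inhibition of test compounds on that plate plus 3 SD, cut at about 49% in these data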;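 note: 0% = DMSO plus EC80 beta-PEA response and 100% = DMSO alone without agonist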
Target sequence (Q96RJ0 whole entry, looked up): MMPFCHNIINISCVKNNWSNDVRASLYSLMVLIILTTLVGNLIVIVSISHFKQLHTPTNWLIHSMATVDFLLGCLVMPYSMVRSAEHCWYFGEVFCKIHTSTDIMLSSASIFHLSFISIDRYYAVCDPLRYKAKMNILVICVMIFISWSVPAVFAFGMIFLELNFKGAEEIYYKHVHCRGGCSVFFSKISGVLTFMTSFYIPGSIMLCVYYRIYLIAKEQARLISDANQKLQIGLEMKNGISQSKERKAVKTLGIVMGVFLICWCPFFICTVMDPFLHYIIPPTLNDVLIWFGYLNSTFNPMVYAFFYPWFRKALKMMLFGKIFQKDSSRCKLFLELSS
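Material: RD-HGA16 CHO cells with stable hTAAR1 and Gα16; Dosing: single nominal final test compound concentration of 3 µM; Schedule: seeding 17-24 h prior, 75-min 37 °C, 30-min RT dye loading; Detection: kinetic Fluo-8 calcium fluorescence measurement; Measure: % inhibition from peak post-agonist over basal fluorescence ratio; Benchmarks: vehicle and agonist controls.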
OX1R antag-1 – OX1R (human) antagonism; inhibition, % at 6.6 µM; O43613; OX1R-expressing cells, FRET antagonist read-out; 330,000 compounds, 1.8% hits; in the data active = inhibition mostly above about 38%, no sharp cut-off; inactive = mostly below about 40%;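 note: 0% = agonist challenge alone and 100% = reference antagonist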
GPR7 antagonist – human neuropeptides B/W receptor 1 antagonism. P48145. GPR7-expressing cells, fluorescence antagonist assay. 290,000 compounds, 1.1% hits. inhibition, % at 4.4 µM; in the data active = inhibition above about 16%, passing the limit was not always enough;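 note: cells stimulated with the agonist NPW; 0% = agonist with vehicle and 100% = vehicle without agonist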
Target sequence (P48145 whole entry, looked up): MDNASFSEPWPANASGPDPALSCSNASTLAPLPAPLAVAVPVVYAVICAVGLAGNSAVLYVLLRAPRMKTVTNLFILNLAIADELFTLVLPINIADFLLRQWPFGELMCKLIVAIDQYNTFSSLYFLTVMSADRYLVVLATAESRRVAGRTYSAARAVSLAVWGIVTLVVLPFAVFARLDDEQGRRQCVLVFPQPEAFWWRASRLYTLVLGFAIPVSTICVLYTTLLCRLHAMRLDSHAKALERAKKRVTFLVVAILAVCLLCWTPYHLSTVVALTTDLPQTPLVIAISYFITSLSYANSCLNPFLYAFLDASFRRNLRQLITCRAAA
TAAR1 agonist – agonists of human TAAR1 | Q96RJ0 | AID 624467 | 360,000 compounds, 0.99% hits | CHO RD-HGA16 TAAR1, Fluo-8 calcium fluorescence; vehicle wells 0%, saturating PEA agonist 100% | activation, % at 3 µM;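 active = activation above the mean activation of all test compounds in the run plus 3 SD, cut at about 38% in these data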
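System: CHO-derived RD-HGA16 cells with stable Gα16 and human TAAR1 / Times: 17-24 h plating, Fluo-8 75 min 37 °C, 30 min RT / Technique: calcium-sensitive Fluo-8 signal, excitation 470-495, emission 515-575 nm / Measure: % activation relative to PEA EC100 response / Benchmarks: DMSO and PEA EC100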
OX1R antag-2 – blocks the human orexin 1 receptor; O43613; CHO/OX1R cells, Fluo-8 calcium fluorescence, orexin A; inhibition, % at 5 µM; 330,000 compounds, 0.43% hits; AID 434989;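 active = inhibition above its plate's threshold, mean inhibition of all tested compounds on the plate plus 3 SD, cut at about 37% in these data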;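 note: 0% = orexin A challenge wells and 100% = SB-334867-A antagonist wells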
OX1R HTRF conf – OX1R (human) antagonism, HTRF confirmed; inhibition, % at 6.6 µM; AID 492964; shares compounds with OX1R antag-1; 1,800 compounds, 49% hits; OX1R-expressing cells, HTRF antagonist assay; in the data active = inhibition above about 55%;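 note: CHO cells expressing OX1R stimulated with orexin A at about EC80; 0% = agonist challenge alone and 100% = reference antagonist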
CHO-K1 HTRF – signal in parental CHO-K1 cells, OX1R antagonist counter-screen; shares compounds with OX1R antag-1; HTRF counterscreen; inhibition, % at 6.6 µM; 1,800 compounds, 48% hits; AID 493232; in the data active = inhibition above about 17%;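 note: 0% = agonist challenge with vehicle and 100% = vehicle alone without agonist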
Active calls of the source: *; / = no result shown. The list is not random: actives were taken first. Their share in the collection is about 4.5%.

SMILES	CHO parental Ca	TAAR1 antagonist	OX1R antag-1	GPR7 antagonist	TAAR1 agonist	OX1R antag-2	OX1R HTRF conf	CHO-K1 HTRF
Cc1noc(C)c1C(=O)OCC(=O)c1ccc[nH]1	-2	11	12	3	4	-16	/	/
Cc1ccc2nc(-c3ccccc3)cc(C(=O)NCC(c3ccco3)N(C)C)c2c1 (stereo not drawn)	-20	8	13	/	5	-30	/	/
O=C(CSc1nc(O)c(C2CCCCC2)c(=O)[nH]1)Nc1ccccc1Cl	-13	-4	79*	-3	0	-10	20	1
O=C(N[C@H](C(=O)N1CCC[C@H]1C(=O)NC1CCCC1)C1CCCCC1)c1ccc(Cl)c(Cl)c1	/	-16	/	/	-3	/	/	/
CC1CCCN(c2cccc3c2S(=O)(=O)N([C@H](C)c2ccccc2)C[C@@H](COCc2ccccc2)O3)C1 (stereo partly drawn)	/	-16	/	/	-1	/	/	/
C[C@@H]1CN(c2ccc(N3CCN(C(=O)OC(C)(C)C)C[C@@H]3C)cc2C#N)C[C@H](C)O1	/	-29	/	/	2	/	/	/
NC(=O)Cc1nc(-c2ccc([N+](=O)[O-])cc2)cs1	-3	4	78*	-5	3	-15	54	33*
CC[n+]1c(/C=C2\Sc3ccccc3N2C)ccc2cccc(C)c21	/	40	/	1	29	/	/	/
COc1ccc(N=NC2=C(O)CC(C)(C)CC2=O)cc1	-4	2	102*	-1	2	-10	33	28*
C[n+]1ccccc1/C=C/c1ccc(C#N)cc1	-10	-2	19	-8	0	-7	/	/
O=C(c1[nH]c(C(F)(F)F)nc1-c1ccccc1)N1CCOCC1	/	-23	/	/	2	/	/	/
CCS(=O)(=O)c1ccc(Sc2nncn2C)c([N+](=O)[O-])c1	-2	-7	96*	3	4	-1	32	51*
CCOc1ccc(CCNC(=O)c2cccc(-n3cnnn3)c2)cc1OCC	-23	20	3	/	2	-20	/	/
CC(C)Cn1c(N)c(C(=O)COC(=O)CCNS(=O)(=O)c2ccccc2)c(=O)n(C)c1=O	-3	51*	99*	/	11	-10	22	2
Cc1ccc(C2NC(=O)c3n[nH]c(C)c32)cc1 (stereo not drawn)	/	-16	/	/	0	/	/	/
CN(CCCC(=O)NC1CC(C)(C)NC(C)(C)C1)S(=O)(=O)c1ccc([N+](=O)[O-])cc1	-11	2	79*	-3	7	-5	45	59*
O=C(NCc1ccco1)C(NS(=O)(=O)c1cccc2nsnc12)c1ccccc1 (stereo not drawn)	-29	2	92*	-4	3	-28	61*	28*
C[C@H](CO)N1C[C@H](C)[C@@H](CN(C)S(=O)(=O)c2cn(C)cn2)Oc2ccc(NC(=O)Cc3ccccc3)cc2C1=O	1	14	8	/	6	7	/	/
Cc1ccc(C(C2=C(O)CC(C)(C)CC2=O)C2C(=O)CC(C)(C)CC2=O)s1 (stereo not drawn)	-25	-11	16	-13	35	-7	/	/
CCN(CC)c1ccc2nc3ccccc3[n+](CC)c2c1	-8	/	149*	-17	/	1	110*	157*
Cc1onc(-c2ccccc2)c1C(=O)Nc1nnc(C(C)C)s1	-9	-12	8	-9	0	-19	/	/
CCN(CC(=O)NCc1ccc(F)cc1)C(=O)c1cccc(S(=O)(=O)N(C)c2ccc(OC)cc2)c1	/	-6	/	/	4	/	/	/
O=c1[nH][nH]c(=O)c2nc(Nc3ccccc3)ncc12	/	-6	/	/	1	/	/	/
CCN(c1ccccc1)S(=O)(=O)c1cccc(C(=O)OCC(=O)c2c(N)n(C)c(=O)n(C)c2=O)c1	/	15	/	/	8	/	/	/
CC1CN(C(=O)/C=C/c2ccc([N+](=O)[O-])s2)CC(C)O1 (stereo not drawn)	-34	4	126*	-5	0	-26	65*	75*
SMILES	CHO parental Ca	TAAR1 antagonist	OX1R antag-1	GPR7 antagonist	TAAR1 agonist	OX1R antag-2	OX1R HTRF conf	CHO-K1 HTRF
Cc1cc(O)c(C(C)C)cc1NC(=O)Nc1ccc([N+](=O)[O-])cc1	/	6	/	/	2	/	/	/
O=C(NCCCN1CCOCC1)c1cc2cc(Br)ccc2oc1=O	-20	5	124*	3	10	-18	42	41*
COCCn1c(=N)c(C(=O)NCc2ccco2)cc2c(=O)n3cc(C)ccc3nc21	-6	-11	108*	0	0	-21	49	69*
O=C(CNC(=O)c1ccc(Br)cc1)NCC(=O)OCC(=O)c1ccc([N+](=O)[O-])cc1	-12	-13	87*	-2	1	-20	35	50*
C=CC[C@@H](CC(=O)N(CCO)Cc1ccccc1)C(=O)NCCOC(=O)[C@@H](CC=C)Cc1ccc(F)cc1	-16	-9	12	/	5	-18	/	/
O=C(NCc1ccco1)C1CCCN(S(=O)(=O)c2cccc3nsnc23)C1 (stereo not drawn)	3	20	78*	-11	3	-13	31	34*
Cc1noc(/C=C/c2cccnc2)c1[N+](=O)[O-]	2	-17	79*	2	-1	-14	68*	84*
CCCC[n+]1ccc(-c2nc3ccc([N+](=O)[O-])cc3[nH]2)cc1	-5	7	113*	-6	-2	-13	56*	80*
N#CC(C#N)=c1ccc2c(c1)NC1(CCCCC1)N=2	-8	-9	191*	-14	7	-4	52	58*
O=C1c2ccc(-c3ccc4c(c3)C(=O)N(CCO)C4=O)cc2C(=O)N1CCO	-5	24	174*	0	8	-9	66*	82*
O=C(O)c1ccccc1C(c1ccccc1)c1ccccc1O (stereo not drawn)	/	8	/	/	2	/	/	/
CCOC(=O)c1ccc([N+](=O)[O-])cc1NC(C)=O	-5	-12	83*	-6	-1	2	35	44*
N#Cc1ncc(-c2ccc3c(c2)OCCOCCOCCOCCO3)nc1C#N	-8	15	117*	-1	0	-5	55*	54*
O=C1c2ccccc2C(=O)c2c1cccc2N1CCOCC1	-16	-2	81*	-8	4	-23	43	34*
O=C1c2cccc3cc([N+](=O)[O-])cc(c23)C(=O)N1/N=C/c1ccc(O)cc1O	-3	-2	181*	-7	0	-16	74*	108*
Cn1cc(Br)c(C(=O)Nc2sc3c(c2C(N)=O)CCC3)n1	-30	15	79*	-2	2	-8	37	-3
